Activity calls are given as the source filed them. No cut-off for these calls is given here. Residues, ends and D or L forms follow the SMILES beside them. *: point of attachment. Cbz = O=C(OCc1ccccc1)*
Assays:
[1] = biological target: Cytochrome P450 2C9 (Homo sapiens, UniProt P11712); assay: Metabolic stability of the compound assessed as CYP2C9 (unknown origin)-mediated conversion to N-((2S)-1-((3S)-2-hydroxychroman-3-ylamino)-1-oxo-3-phenylpropan-2-yl)-4-methylpiperazine-1-carboxamide measured up to 4 hrs in presence of NADPH-regenerating system; assay type: ADME
Cytochrome P450 2C9, sequence (P11712 whole entry): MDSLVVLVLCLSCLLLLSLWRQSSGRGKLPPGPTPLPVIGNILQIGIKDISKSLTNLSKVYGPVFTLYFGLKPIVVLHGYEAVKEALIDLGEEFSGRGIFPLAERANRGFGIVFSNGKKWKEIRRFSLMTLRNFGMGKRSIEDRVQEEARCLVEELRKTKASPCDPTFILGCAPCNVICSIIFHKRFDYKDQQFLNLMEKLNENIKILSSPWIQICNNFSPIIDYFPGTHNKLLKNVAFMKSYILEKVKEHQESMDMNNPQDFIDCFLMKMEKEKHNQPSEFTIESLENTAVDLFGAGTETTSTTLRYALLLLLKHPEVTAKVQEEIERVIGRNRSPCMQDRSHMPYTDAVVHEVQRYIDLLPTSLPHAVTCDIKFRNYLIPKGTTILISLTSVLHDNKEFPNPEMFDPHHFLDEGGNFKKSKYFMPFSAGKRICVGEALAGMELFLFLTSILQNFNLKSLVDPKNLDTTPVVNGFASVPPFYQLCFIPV

[2] = biological target: Cytochrome P450 2D6 (Homo sapiens, UniProt P10635); assay: Metabolic stability of the compound assessed as CYP2D6 (unknown origin)-mediated conversion to N-((2S)-1-((3S)-2-hydroxychroman-3-ylamino)-1-oxo-3-phenylpropan-2-yl)-4-methylpiperazine-1-carboxamide measured up to 4 hrs in presence of NADPH-regenerating system; assay type: ADME
Cytochrome P450 2D6, sequence (P10635 whole entry): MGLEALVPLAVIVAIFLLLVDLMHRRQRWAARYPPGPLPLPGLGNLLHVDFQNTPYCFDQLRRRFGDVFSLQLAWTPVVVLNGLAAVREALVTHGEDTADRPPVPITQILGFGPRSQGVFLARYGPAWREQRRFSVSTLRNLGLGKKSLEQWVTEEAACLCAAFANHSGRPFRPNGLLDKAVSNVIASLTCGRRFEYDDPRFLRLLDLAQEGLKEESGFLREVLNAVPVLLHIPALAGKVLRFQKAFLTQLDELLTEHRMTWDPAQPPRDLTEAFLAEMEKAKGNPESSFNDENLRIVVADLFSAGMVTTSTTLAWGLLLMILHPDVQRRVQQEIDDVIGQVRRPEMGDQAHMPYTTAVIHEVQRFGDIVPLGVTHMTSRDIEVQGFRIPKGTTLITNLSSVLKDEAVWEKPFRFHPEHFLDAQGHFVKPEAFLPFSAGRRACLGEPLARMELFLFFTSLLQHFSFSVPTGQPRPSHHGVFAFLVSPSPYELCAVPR

[3] = biological target: Cytochrome P450 3A4 (Homo sapiens, UniProt P08684); assay: Metabolic stability of the compound assessed as CYP3A4 (unknown origin)-mediated conversion to N-((2S)-1-((3S)-2-hydroxychroman-3-ylamino)-1-oxo-3-phenylpropan-2-yl)-4-methylpiperazine-1-carboxamide measured up to 4 hrs in presence of NADPH-regenerating system; assay type: ADME
Cytochrome P450 3A4, sequence (P08684 whole entry): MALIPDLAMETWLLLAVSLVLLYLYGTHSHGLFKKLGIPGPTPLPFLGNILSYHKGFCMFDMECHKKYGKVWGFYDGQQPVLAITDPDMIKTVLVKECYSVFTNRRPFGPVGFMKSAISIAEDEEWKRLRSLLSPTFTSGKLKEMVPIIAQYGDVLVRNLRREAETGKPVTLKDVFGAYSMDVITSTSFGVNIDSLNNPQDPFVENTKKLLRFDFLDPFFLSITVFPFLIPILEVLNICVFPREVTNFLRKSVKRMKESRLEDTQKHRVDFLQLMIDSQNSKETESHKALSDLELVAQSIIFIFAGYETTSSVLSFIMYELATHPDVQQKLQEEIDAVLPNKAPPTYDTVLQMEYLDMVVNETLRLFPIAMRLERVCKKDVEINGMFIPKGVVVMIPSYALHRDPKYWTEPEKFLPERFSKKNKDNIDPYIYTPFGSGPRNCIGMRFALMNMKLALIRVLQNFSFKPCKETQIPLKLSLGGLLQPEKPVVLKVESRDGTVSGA

[4] = system: C2C12; assay: Cytotoxicity against mouse C2C12 cells assessed as reduction in cell viability at up to 40 uM; assay type: cell-based
[5] = biological target: Cruzipain (Trypanosoma cruzi, UniProt P25779); assay: Time dependent inhibition of Trypanosoma cruzi cruzain using Cbz-Phe-Arg-AMC as substrate assessed as inhibition constant for EI complex measured for 0.5 to 1 hr by fluorescence based analysis
Cruzipain, sequence (P25779 whole entry): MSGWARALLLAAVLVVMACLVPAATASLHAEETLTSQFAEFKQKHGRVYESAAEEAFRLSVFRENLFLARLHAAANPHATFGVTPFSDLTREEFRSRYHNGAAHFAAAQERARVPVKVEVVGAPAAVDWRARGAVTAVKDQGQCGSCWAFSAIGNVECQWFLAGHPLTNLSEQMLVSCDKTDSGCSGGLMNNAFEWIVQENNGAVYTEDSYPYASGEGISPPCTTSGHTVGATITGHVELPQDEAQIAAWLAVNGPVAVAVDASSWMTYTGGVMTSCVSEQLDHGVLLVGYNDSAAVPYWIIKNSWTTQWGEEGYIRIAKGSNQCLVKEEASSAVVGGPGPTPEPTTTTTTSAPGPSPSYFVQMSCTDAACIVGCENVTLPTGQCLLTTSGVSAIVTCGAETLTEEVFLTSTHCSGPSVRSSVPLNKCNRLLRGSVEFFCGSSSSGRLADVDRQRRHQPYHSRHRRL

[6] = system: Trypanosoma brucei brucei; assay: Antitrypanosomal activity against bloodstream form of Trypanosoma brucei brucei measured after 3 to 4 days by Z2 coulter counter based analysis; assay type: functional, organism-based
Procedure, shortened: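 Bloodstream-form T. b. brucei SM427 grown at 37 °C in HM1–9 with 10% FBS and penicillin–streptomycin, seeded at ~1×10⁶ cells. Inhibitor at 0.5–20 μM final (DMSO <1%). Cultures diluted daily to stay in log phase, with inhibitor re-added each time. Cells counted with a Coulter counter.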

[7] = biological target: Cruzipain (Trypanosoma cruzi) (UniProt P25779); assay: Binding affinity to Trypanosoma cruzi cruzain assessed as formation of enzyme-inhibitor adducts by measuring mass changes by mass spectrometric analysis
Cruzipain (Trypanosoma cruzi), sequence (P25779 123-467 limits assumed): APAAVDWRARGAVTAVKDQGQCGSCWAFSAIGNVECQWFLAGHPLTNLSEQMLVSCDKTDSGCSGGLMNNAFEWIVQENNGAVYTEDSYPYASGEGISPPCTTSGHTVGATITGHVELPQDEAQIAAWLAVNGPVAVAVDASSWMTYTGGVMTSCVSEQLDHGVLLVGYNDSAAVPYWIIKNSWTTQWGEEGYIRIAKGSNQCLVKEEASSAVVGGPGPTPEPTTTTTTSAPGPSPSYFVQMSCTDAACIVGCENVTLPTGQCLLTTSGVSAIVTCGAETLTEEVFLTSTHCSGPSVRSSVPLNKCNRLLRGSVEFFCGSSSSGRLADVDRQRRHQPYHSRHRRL

[8] = biological target: Cruzipain (Trypanosoma cruzi) (UniProt P25779); assay: Reversible inhibition of Trypanosoma cruzi cruzain using Cbz-Phe-Arg-AMC as substrate at 0.1 times apparent Ki preincubated for 2 hrs followed by 100-fold dilution in presence of substrate by rapid dilution assay relative to control
[9] = biological target: Cruzipain (Trypanosoma cruzi) (UniProt P25779); assay: Reversible inhibition of Trypanosoma cruzi cruzain using Cbz-Phe-Arg-AMC as substrate assessed as enzyme recovery at 10 fold >apparent Ki preincubated for 2 hrs followed by 100-fold dilution in presence of substrate by rapid dilution assay relative to control; parameters: scale not given: the % may be the effect or the level left
[10] = system: Trypanosoma cruzi; assay: Antitrypanosomal activity against Trypanosoma cruzi infected in mouse C2C12 cells incubated for 2 days by DAPI staining based microscopic analysis; assay type: functional, organism-based; details: C2C12, 48 h
Procedure, shortened: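 Inhibitor added as 3-fold serial dilutions, top 40 μM (typically 0.02–40 μM), 2 days at 37 °C. Fixed with 2% PFA in PBS, stained with 5 μg/mL DAPI for >30 min in the dark, then imaged to count parasites and host cells.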

[11] = Stability of the compound in buffer at pH 7.5 assessed as conversion to N-((2S)-1-((3S)-2-hydroxychroman-3-ylamino)-1-oxo-3-phenylpropan-2-yl)-4-methylpiperazine-1-carboxamide by measuring half life by LC-MS analysis; assay type: physicochemical
[12] = Chemical stability of the compound in NMR buffer in absence of DTT assessed as phenylhydrazone formation at 0.2 mM incubated for 2 hrs in presence of 1 M phenyl hydrazine by UV absorbance based analysis; assay type: physicochemical; details: 200 µM
Procedure, shortened: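 0.2 mM compound treated with 1 mM phenylhydrazine final (added from a 1 M stock) in NMR buffer lacking DTT, with a DMSO control. Phenylhydrazone formation followed continuously by UV absorbance at 282 nm for 2 h.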

[13] = biological target: Cruzipain (Trypanosoma cruzi) (UniProt P25779); assay: Binding affinity to Trypanosoma cruzi cruzain assessed as covalent bond formation between compound and Cys25 residue by 2D HSQC NMR spectroscopy analysis
Procedure, shortened: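 ¹³C-labelled lactol diluted from a 10 mM DMSO-d6 stock into NMR buffer. Control at 0.6 mM; sample at 0.4 mM with 0.44 mM freshly SEC-purified cruzain. ¹H-¹³C HSQC recorded at 800 MHz and 25 °C, with a spectrum acquired after 1 h with enzyme.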

[14] = biological target: Cruzipain (Trypanosoma cruzi) (UniProt P25779); assay: Time dependent inhibition of Trypanosoma cruzi cruzain using Cbz-Phe-Arg-AMC as substrate measured after >= 20 mins; details: time min >=20, TDE = time-dependent effect
Procedure, shortened: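 Started by adding cruzain to 0.2 nM. Fluorescence (ex 360 / em 460 nm) followed for 20–60 min.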

[15] = biological target: Cruzipain (Trypanosoma cruzi) (UniProt P25779); assay: Reversible inhibition of Trypanosoma cruzi cruzain using Cbz-Phe-Arg-AMC as substrate assessed as enzyme recovery preincubated for 2 hrs followed by 100-fold dilution in presence of substrate by rapid dilution assay
[16] = Selectivity index, ratio of EC50 for antitrypanosomal activity against bloodstream form of Trypanosoma brucei brucei measured after 3 to 4 days by Z2 coulter counter based analysis to Ki for time dependent inhibition of Trypanosoma cruzi cruzain using Cbz-Phe-Arg-AMC as substrate assessed as inhibition constant for EI complex measured for 0.5 to 1 hr by fluorescence based analysis; assay type: toxicity
[17] = biological target: Cruzipain (Trypanosoma cruzi) (UniProt P25779); assay: Time dependent inhibition of Trypanosoma cruzi cruzain using Cbz-Phe-Arg-AMC as substrate assessed as association rate constant for EI complex measured over 30 mins
[18] = biological target: T1, Liver carboxylesterase (Sus scrofa, UniProt Q29550); assay: Stability of the compound in buffer at pH 7.5 assessed as porcine esterase-mediated compound degradation measured over 3 hrs by LC-MS analysis; assay type: ADME; details: pig, read-out: Drug degradation
T1 sequence (Q29550 whole entry): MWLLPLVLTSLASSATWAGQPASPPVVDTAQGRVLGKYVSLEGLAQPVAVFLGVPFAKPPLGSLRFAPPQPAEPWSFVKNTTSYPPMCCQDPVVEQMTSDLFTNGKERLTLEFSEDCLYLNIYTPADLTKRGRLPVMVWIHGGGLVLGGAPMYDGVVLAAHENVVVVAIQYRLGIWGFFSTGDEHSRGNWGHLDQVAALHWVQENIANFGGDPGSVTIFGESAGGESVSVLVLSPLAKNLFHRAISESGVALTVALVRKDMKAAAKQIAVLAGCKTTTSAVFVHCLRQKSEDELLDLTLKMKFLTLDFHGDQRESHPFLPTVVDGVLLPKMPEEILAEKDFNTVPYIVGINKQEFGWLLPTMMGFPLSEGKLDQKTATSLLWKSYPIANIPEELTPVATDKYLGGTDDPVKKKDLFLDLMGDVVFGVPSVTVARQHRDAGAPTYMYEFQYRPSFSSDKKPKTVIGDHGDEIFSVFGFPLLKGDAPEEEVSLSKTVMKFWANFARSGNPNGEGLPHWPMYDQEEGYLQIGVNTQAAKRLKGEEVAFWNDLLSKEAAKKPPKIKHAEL
Procedure, shortened: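 Prodrugs at 2 mM in cruzain assay buffer (pH 7.5, 10% DMSO) with porcine liver esterase at 40 U/mL, shaken at 37 °C. Controls without esterase and buffer only. Aliquots taken at 0–300 min and quenched with MeCN, then the supernatant analysed by HPLC–MS with detection at 270 nm.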

Structure (SMILES)	Activity [4]	Ki [5] [µM]	EC50 [6] [µM]	inhibition [8] [%]	Activity [9] [%]	EC50 [10] [µM]	other results
CCOC1Oc2ccccc2C[C@@H]1NC(=O)[C@H](Cc1ccccc1)NC(=O)N1CCN(C)CC1 (stereo partly drawn)	Non-Toxic	> 5	12				Stability [1]: Stable; Stability [2]: Stable; Stability [3]: Stable
O=C(N[C@@H](Cc1ccccc1)C(=O)N[C@H]1Cc2cc(F)ccc2OC1O)OCc1ccccc1 (stereo partly drawn)	Non-Toxic	0.048	2.7	9	91	3.5	Activity [7]: Active
CC(C)C(=O)OC1Oc2ccccc2C[C@@H]1NC(=O)[C@H](Cc1ccccc1)NC(=O)N1CCN(C)CC1 (stereo partly drawn)	Non-Toxic	> 5	4			10	t1/2 [11]: 16 min
O=C(CN[C@@H](Cc1ccccc1)C(=O)N[C@H](CO)Cc1ccccc1O)OCc1ccccc1		> 10					
CN1CCN(C(=O)N[C@@H](Cc2ccccc2)C(=O)N[C@H]2Cc3ccccc3OC2O)CC1 (stereo partly drawn)	Non-Toxic	0.047	0.6			> 20	Activity [7]: Active; Stability [12]: Stable; Activity [13]: Active; inhibition [14]: Tde; Activity [15]: inactive
CN1CCN(C(=O)N[C@@H](Cc2ccccc2)C(=O)N[C@@H]2Cc3ccccc3C[C@H]2O)CC1 (mixture of isomers)		> 100					
O=C(N[C@@H](Cc1ccccc1)C(=O)N[C@H]1Cc2cc(Cl)ccc2OC1O)OCc1ccccc1 (stereo partly drawn)	Non-Toxic	0.074	5.8	9	91		
Cc1ccc2c(c1)C[C@H](NC(=O)[C@H](Cc1ccccc1)NC(=O)OCc1ccccc1)C(O)O2 (stereo partly drawn)	Non-Toxic		0.5	9	91	5.7	Activity [7]: Active
CCC(=O)OC1Oc2ccccc2C[C@@H]1NC(=O)[C@H](Cc1ccccc1)NC(=O)N1CCN(C)CC1 (stereo partly drawn)	Non-Toxic	> 5	3.1				t1/2 [11]: 24 min
COC(=O)c1ccc2c(c1)C[C@H](NC(=O)[C@H](Cc1ccccc1)NC(=O)OCc1ccccc1)C(O)O2 (stereo partly drawn)	Non-Toxic	0.018	4	9	91	3.5	
O=C[C@H](Cc1ccccc1)NC(=O)[C@H](Cc1ccccc1)NC(=O)OCc1ccccc1 (Cbz-Phe-Phe-aldehyde)	Toxic	0.00044	3.3			0.5	Ratio [16]: 7500; Activity [15]: inactive; Ka [17]: 7.6 10^-4/s
COc1ccc2c(c1)C[C@H](NC(=O)[C@H](Cc1ccccc1)NC(=O)OCc1ccccc1)C(O)O2 (stereo partly drawn)	Non-Toxic	0.35	2.6	9	91		
CC(=O)OC1Oc2ccccc2C[C@@H]1NC(=O)[C@H](Cc1ccccc1)NC(=O)N1CCN(C)CC1 (stereo partly drawn)	Non-Toxic	1	3.7			13	metabolised at 3 h [18]: 10%; t1/2 [11]: 48 min
CN1CCN(C(=O)N[C@@H](Cc2ccccc2)C(=O)N[C@H](/C=C/S(=O)(=O)c2ccccc2)CCc2ccccc2)CC1 [K-777]	Toxic					0.04	
COc1ccccc1C[C@@H](C=O)NC(=O)[C@H](Cc1ccccc1)NCC(=O)OCc1ccccc1		0.022					
O=C(N[C@@H](Cc1ccccc1)C(=O)N[C@H]1Cc2ccccc2OC1O)OCc1ccccc1 (stereo partly drawn)	Non-Toxic	0.049	6.8	9	91	2.9	Activity [7]: Active
O=C(Cn1ccnc1[N+](=O)[O-])NCc1ccccc1 [BENZNIDAZOLE]						4	
CC(C)OC1Oc2ccccc2C[C@@H]1NC(=O)[C@H](Cc1ccccc1)NC(=O)N1CCN(C)CC1 (stereo partly drawn)	Non-Toxic	> 5	14				Stability [1]: Stable; Stability [2]: Stable; Stability [3]: Stable
CN1CCN(C(=O)N[C@@H](Cc2ccccc2)C(=O)N[C@H](C=O)CCc2ccccc2)CC1							Stability [12]: Unstable; inhibition [14]: Tde; Activity [15]: inactive

Source: ChEMBL document CHEMBL5034020, “Self-Masked Aldehyde Inhibitors: A Novel Strategy for Inhibiting Cysteine Proteases” (J Med Chem, 2021)
